From PubChem BioAssay
In the library only some 1.5% were active in any assay of this set; here they are far more common.
APJ ag: APJ receptor agonism; activation, % at 20 µM; CHO-K1 APJ PathHunter beta-arrestin, luminescence; 0% DMSO wells, 100% apelin; P35414; actives 0.11% (n = 330,000); AID 2520;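 active = activation more than six SD over the plate average, tested at 20 µM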;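 note: 0% = DMSO alone and 100% = apelin-13 at 10 nM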
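Material: CHO-K1 APJ beta-arrestin complementation cell line; Input: cell density 1000 per well; Incubation: compound stimulation 90 min at 25 °C, detection 60 min; Signal: luminescence from split beta-galactosidase complementation, Galacton Star/Emerald II substrate; Controls: DMSO-only wells as negative, 10 nM Apelin-13 as positive control.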
EBI2 block: antagonists of human EBI2 receptor | P32249 | EBI2 beta-arrestin recruitment, luminescence, 7a,25-OHC stimulated | inhibition, % at 5 µM | actives 0.81% (n = 360,000) | AID 651636; in the data active = inhibition above about 38%;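 note: enzyme fragment complementation signal reports receptor beta-arrestin coupling in cells; 0% = agonist plus DMSO wells and 100% = wells without agonist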
APJ antagonist: antagonists of human APJ apelin receptor. inhibition, % at 20 µM. actives 0.32% (n = 330,000). P35414. AID 2521. CHO-K1 APJ beta-arrestin complementation, luminescence;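 active = inhibition above about 40% at 20 µM, limit read from the data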;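 note: cells challenged with 10 nM apelin-13 agonist together with compound; plate controls were apelin-13 plus DMSO wells for no effect and DMSO wells lacking apelin-13 for full effect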
CXCR6 inh: blocks human CXCR6 beta-arrestin recruitment; CHO-K1 PathHunter CXCR6 beta-arrestin, luminescence; inhibition, % at 20 µM; actives 0.36% (n = 360,000); AID 602244; in the data active = inhibition above about 34%, passing the limit was not always enough;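 note: antagonist mode with CXCL16 agonist at 10 nM final; 0% = 10 nM CXCL16 with DMSO and 100% = unstimulated wells without agonist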
Target sequence (O00574 whole entry, looked up): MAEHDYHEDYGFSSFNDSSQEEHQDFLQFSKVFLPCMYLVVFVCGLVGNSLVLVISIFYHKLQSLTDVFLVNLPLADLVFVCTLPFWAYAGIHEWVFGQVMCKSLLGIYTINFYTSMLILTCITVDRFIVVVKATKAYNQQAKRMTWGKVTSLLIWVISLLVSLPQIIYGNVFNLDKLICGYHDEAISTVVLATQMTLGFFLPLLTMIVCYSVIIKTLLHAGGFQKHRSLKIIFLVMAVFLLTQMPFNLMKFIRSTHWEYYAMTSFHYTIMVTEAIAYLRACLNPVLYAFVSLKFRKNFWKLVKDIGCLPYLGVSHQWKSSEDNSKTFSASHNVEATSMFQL
CCR6 antag: antagonists of human CCR6 receptor; AID 493098; inhibition, % at 20 µM; actives 0.49% (n = 340,000); CHO-K1 CCR6 PathHunter beta-arrestin, luminescence, CCL20-stimulated;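 active = compounds whose inhibition of the agonist-driven luminescence signal at 20 µM reaches about 50%, limit read from the data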;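 note: cells stimulated with CCL20 at 14 nM final; plate controls were DMSO with CCL20 for no effect and DMSO without agonist for full effect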
* marks the source's active call; other numbers are inactive results; . = no result given.

SMILES	APJ ag	EBI2 block	APJ antagonist	CXCR6 inh	CCR6 antag
S=C(NCCCN1CCOCC1)Nc1ccc(Cl)cc1	-2	-2	-24	74*	7
Cc1cc(Br)c(Oc2cc(NN3CCCCC3)c([N+](=O)[O-])cc2[N+](=O)[O-])c(Br)c1	.	18	.	10	32
O=Nc1c(-c2c(O)[nH]c3cc(Br)ccc23)[nH]c2ccccc12	-2	26	36	61*	75*
Clc1ccc(N=c2ssnc2Cl)nc1	0	85*	12	-2	17
CCC(C(=O)NC1CCCC1)n1c(-c2ccnc3ccccc23)nc2ccccc21 (stereo unspecified)	.	-11	.	.	.
CCC1CCCCN1S(=O)(=O)c1ccc(NC(=O)c2ccncc2)cc1 (stereo unspecified)	7	1	-20	-26	8
NS(=O)(=O)c1ccc(NCc2cc(Cl)ccc2OCc2ccccc2F)cc1	-3	17	-5	-12	54*
O=C(C1=C[C@H](c2csc3ccccc23)C[C@H](OCc2ccc(CO)cc2)O1)N1CCN(Cc2ccc3c(c2)OCO3)CC1	-1	51*	-4	7	11
CN1CCCN(S(=O)(=O)c2ccc(Cl)c(Cl)c2)CC1	.	-14	.	0	-7
c1cc(CSc2nnc(-c3ccc4c(c3)OCO4)o2)ccn1	-1	-10	14	-12	-1
COC1=C/C(=C/c2c(O)c(C#N)c3ccccn23)C=CC1=O	-4	-11	33	32	56*
CCN(c1ccccc1)S(=O)(=O)c1cc(C(=O)Nc2cccc(Cl)c2)ccc1F	-3	24	-7	-4	17
Cc1ccc(C(=O)NNC(=O)CSc2nnc(-c3ccncc3)n2C)cc1	1	-24	5	5	0
CCC(=O)c1ccc(OCC(=O)Nc2nc(-c3cccnc3)cs2)cc1	9	-6	-1	-7	-6
Cc1c(C(=O)N2CCN(CCc3ccccc3)CC2)oc2ccccc12	-3	18	16	2	12
O=C(CNc1ccc(Br)cc1)c1ccc(O)cc1	-3	0	35	2	39
Cc1ccc(NC(=S)NNc2ccc([N+](=O)[O-])cc2S(=O)(=O)Nc2ccccc2C(=O)O)cc1C	.	2	.	33	68*
CN1CCN(NC(=O)/C=C/c2ccc(C(C)(C)C)cc2)CC1	-6	7	11	-2	-3
CCOC(=O)c1ccc(NC(=O)c2nc(SC)ncc2Cl)cc1	-5	-10	13	4	21
Cc1ccc(C)c(C(Nc2ccccc2)c2ccc3ccc(C)nc3c2O)c1 (stereo unspecified)	.	-3	.	.	.
O=C1C(Cl)=C(N2CCN(c3ccccc3[N+](=O)[O-])CC2)C(=O)c2ccccc21	.	30	.	42*	.
COc1cccc(CN2CC(C(=O)NCc3cccc(N4CCCC4)c3)CCC2=O)c1 (stereo unspecified)	-1	-10	-2	0	9
COc1ccc(CC(=O)Nc2cccc(-c3nnc(-c4cccc(C)c4)o3)c2)cc1OC	24*	-10	-22	-8	0
COc1ccc(N2CCN(C(=O)CN(Cc3ccc(Cl)cc3)S(C)(=O)=O)CC2)cc1	-2	6	-3	71*	-2
COc1ccccc1N=Nc1nc(-c2ccccc2)c(-c2ccccc2)[nH]1	.	38	.	34	67*
SMILES	APJ ag	EBI2 block	APJ antagonist	CXCR6 inh	CCR6 antag
O=C(/C=C/[C@H]1O[C@@H](n2ccc(=O)[nH]c2=O)[C@H](O)[C@@H]1O)N1CCN(CCc2ccccc2)CC1	.	-2	.	-6	.
CC(C)Cc1nc2oc3c(N4CCN(CCO)CC4)ncnc3c2c2c1CCCC2	-4	51*	-1	5	17
O=C1/C(=C/c2ccccc2)CN(C(=O)CCN2CCOCC2)C/C1=C\c1ccccc1	.	18	.	31	53*
Cc1ccc(S(=O)(=O)/N=C2/C=C(Sc3ncn[nH]3)C(=O)c3ccccc32)cc1	.	0	.	81*	92*
COc1ccc(CC(=O)Nc2cccc(-c3nnc(-c4ccccc4)o3)c2)cc1OC	.	-32	.	-11	0
c1ccc(Nc2nc(-c3ccccc3)ns2)cc1	1	46*	-5	-5	5
CC(CCC(=O)NN)C1CCC2C3CCC4CC(O)CCC4(C)C3CCC12C (stereo unspecified)	.	14	.	0	6
